Results: the RNAGym collection of RNA variant scans (doi:10.1126/science.aae0568)
This sample holds only a part of the variants without activity.

B1: tRNA (parent)
chain: GUUCCGUUGGCGUAAUGGUAACGCGUCUCCCUCCUAAGGAGAAGACUGCGGGUUCGAGUCCCGUACGGAACG

Variants of: B1
Experiment: yeast fitness relative to wild type (ratio to wild type); higher = fitter; tRNA-Arg(CCU), competitive growth, 37 C, YPD
Procedure, shortened: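 Genotype frequency changes were the basis for Darwinian fitness relative to wild type. The frequencies came from 100-nucleotide paired-end sequencing of gene amplicons from the start population and each end population of pooled yeast strains with tRNA-Arg(CCU) gene variants at the native locus. Competition ran in YPD at 37°C for 24 hours in six replicates, genotypes needed ≥ 100 starting reads, and estimates < 0.5 were set to 0.5.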
GUUCCGUUGGCGUACUGGUAACGCGUCUCCUUCCUAAGGAGAAGACUCCGGGUUCGAGUCCCGUCCGGAACG [A15C C31U G48C A65C] showed a yeast fitness of no more than 0.5. Work on GUUCCGUUGGCGUAAUGGUAACGAGUCUCCCUCCUAAGGAGAAGACUGCGGGUUCGAGUCCCGUACCGAACG [C24A G67C] yielded a yeast fitness of 0.74. GUUCCGCUGGCGUAAUGGUAACGCGUCUCCCUUCUAAGGAGAAGACUGUGGGUUCGAGUCCCGUACGGAUCG [U7C C33U C49U A70U] showed a yeast fitness of no more than 0.5. Work on GCUCCGUUGGCGUAAUGGUAACGUGUCUCCCUCCUAAGGAGAAGACUGCGGGUUCGUGUCCCGUACGGAACG [U2C C24U A57U] yielded a yeast fitness of no more than 0.5. With GUUGCGUUGGCGUAAUGGUAAGGUGUCUCCCUCCUAAGGAAAAGACUGCGGGUUCGUGUCCCGUAAGGAACG [C4G C22G C24U G41A A57U C66A] the yeast fitness was no more than 0.5. In the case of GUUCCGUUGGCGUAAUGGUAACGCGUCACCCUCCUAAGGAGAAGACUGCGGGUUGGAGUCCGGUACGGAACG [U28A C55G C62G], the yeast fitness is reported as no more than 0.5. GUUCCGUAGGCGUAAUGGUAACGCGUCUCCCUCCUAAGGAGAACACUGCGGGUUCGUGUCCCGUACGGAACG [U8A G44C A57U] showed a yeast fitness of no more than 0.5. GUUCCGUUGGCGUAAUGGUAACGCGUCUCCCUCCUAGGAAGAAGAGUGCGGGCUCGAGUCCUGUACGGCACG [A37G G39A C46G U53C C62U A69C] gave a yeast fitness of no more than 0.5. For GUUCGGUUGGCGUAAUGGUAACGCGUCUCCCUCCUAAGGAGAAGACUGCGGGUUCGAGUCCGGAACGGAACG [C5G C62G U64A], the yeast fitness was no more than 0.5. GUUCCGUUGGCGUAAUGGUAACGCGUCUCCCUUCUAAGGAGAAGACUGCGGGUUCGAGUCCCGUACGGAUCG [C33U A70U] showed a yeast fitness of 0.902. Variant GAUCCGUUGGCGUAAUGGUAACGCGUCUCCCUCCUAAGGAGAAGACUGUGGGUUCGAGUCCUGUACGGAACG [U2A C49U C62U] has a yeast fitness of 0.522. In the case of GUUCCGAUGGCGUAAUGGUAGCGCGUCUCGCUCCUGAGGAGAAGAGUGCGGGUUCGUGUCCCGUACGGAACG [U7A A21G C30G A36G C46G A57U], the yeast fitness is reported as 0.545. In the case of GUUCUGCUGGCGUAAUGGUAACGCGUCUCCCUCCUAAGGAGAAGACUGCGGGUUCGAGUCCCGUACGCAACG [C5U U7C G68C], the yeast fitness is reported as no more than 0.5. With GUUCCGUUGGCGUAAUGGUAACGUGUCUCCCUCCUAAGGAGAAGGGUGCGGGUUGGAGUCCCGUACGGCACG [C24U A45G C46G C55G A69C] the yeast fitness was no more than 0.5. Variant GUUCAGUUGGCGUAAUGGUAACACGUCUCCCUCCUAAGCACAAGACUGCGGGUUCGAGUCCCGUACGGACCG [C5A G23A G39C G41C A70C] has a yeast fitness of no more than 0.5. Work on GUUCGGUUGGCGUAUUGGUAACGCGUCUCCCUCCUAAGGAGAAGACUGUGGGUUCGUGUCACGUACGGAACG [C5G A15U C49U A57U C61A] yielded a yeast fitness of 0.663. For GUUCCGUUAGCGUAAUGGUAACGCGUCUUCCUCCUAAGGAGAAGAUUGCGGGUUCGAGUCCCGUACCGAACG [G9A C29U C46U G67C], the yeast fitness was 0.583. In the case of GUUCCGUUGGCGUAACGGUAACGCGUCUCCCUCCUAAGGAGAAGACUGCGGGUUUGAGUCCCGUACGGUACG [U16C C55U A69U], the yeast fitness is reported as 0.629. For GUUCCGUUGGCGUAAUGGUAACGAGUCUCCCUCUUAAGGCGAAGACUGCGGGUUCGAGUCCCGUACGGAACG [C24A C34U A40C], the yeast fitness was no more than 0.5. GUUCCGUUGGCGUAAUGGUAACGCGCCUCCCUCCUAAGGAGAAGAAGGCAGGUUCGAGUCCCGUACGGCACG [U26C C46A U47G G50A A69C] gave a yeast fitness of no more than 0.5. Variant GUUCCGUUGGCGUAAUGAUAACGCGUCUCCCUCCUAAGGAGGAGACUGCGGGUUCGAGUCCCGUACGGAACG [G18A A42G] has a yeast fitness of 0.692. GUUCCGUUGGCGUGAUGGUAACGCGUCUCCCUCCUUAGGAGAAGACUGCAGGUUCGAGUCCGGUACGGAACG [A14G A36U G50A C62G] gave a yeast fitness of no more than 0.5. GUUCCGUCGGCGUAAUGGUUACGCGUCUUGCUCCUAGGGAGAAAACUGCGGGUUCGAGUCCCGUACGGAACG [U8C A20U C29U C30G A37G G44A] gave a yeast fitness of no more than 0.5. Work on GUUCCGUUGGUGUAAUGGUAACGCGUCUCCCUCCUAAGGAGAAGACUGCGGGUUCGAGUCCCGUAGGGAACG [C11U C66G] yielded a yeast fitness of 0.745. Variant GUUCCGUUGGCGUAUUGGUAACGCGUCUCCCUCCUAAGGAGUAGAGUGCGGGUUCGAGUCGCGUACGGAACG [A15U A42U C46G C61G] has a yeast fitness of 0.652. Variant GUUCCGUUGGCGUAAUGGUAACGCGUCUCCGUCCUAAGGAGAAGACUGCGGGUCGGAGUCCCGCACGGAACG [C31G U54C C55G U64C] has a yeast fitness of no more than 0.5. With GUUCCGUUGGCGUAAUGGUAACGCGUUUCCCUUCUAACGAGAAGACUGCGGGUUCGAGUCCUGUACGGAACG [C27U C33U G38C C62U] the yeast fitness was no more than 0.5. Work on GUUACGUUGGCGUAAUGGUAACGCGACUCCCGCCUAAGGAGAAGACUGCGGGUUCGAGUCCCGUGCGGAACG [C4A U26A U32G A65G] yielded a yeast fitness of 0.793. In the case of GUGCCGUUGGCGUAAUGGUAACGCGUCUCCCUCCUAAGGAGAAGACUGCGGGUUCGAGUCCCGUAAGGAACG [U3G C66A], the yeast fitness is reported as 0.591. Variant GUUCCGUUAACGUAAUGGUAACGCGUCUCCGUCCUAAGGAGAAGACUGCGGAUUCGAGUCCCGUACGGAACG [G9A G10A C31G G52A] has a yeast fitness of 0.531. In the case of GUUCUGUUGGCGUAAUGGUAACGCGUCUCCCUCCUAAGGAGAAGACUGCGGGUUCGAGUCGCGUACUGAACG [C5U C61G G67U], the yeast fitness is reported as no more than 0.5. GUUCCGUUGGCGUAAUUGUAACGCGUCUCCCUCCUAAGGUGUAGACUGGGAGUUCGAGUCCCGUAAGCAACG [G17U A40U A42U C49G G51A C66A G68C] gave a yeast fitness of 0.536. Work on GUUCAGUUGGCGUAAUGGUAACGCGUCUCCCUACUAAAGAGAAGCCUGCGGAUGCGAGUCCCGUACAGAACG [C5A C33A G38A A45C G52A U54G G67A] yielded a yeast fitness of no more than 0.5. In the case of GUUCCGUUGGCGUAAUGGUAACGCAUCUCCCUCCUAAGGAGAAGUCUGCGGGUCCGACUCCCGUACGGAACG [G25A A45U U54C G58C], the yeast fitness is reported as 0.596. In the case of GUUCCGUUCGCGUAAUGCUAACGCGUCUCCCUCCUAAGGAGAAGACUGGGGGUUCGAGUCCCAUUCGGAACG [G9C G18C C49G G63A A65U], the yeast fitness is reported as no more than 0.5. Work on GUUCGGUUGGGGUUUUGGUAACGCGUCUCCCUCCUAAGGAGAAGACUGCGGGUUCGAGUCUCGUACGCAACG [C5G C11G A14U A15U C61U G68C] yielded a yeast fitness of no more than 0.5. With GUUCGGUUGGUGUAAUGGUAACGCCUCUCCCUCCUAAGGAGAAGACUGCGGGUUCGAGUCCCGUACGGAACG [C5G C11U G25C] the yeast fitness was 0.571.
